Experimental data from ChEMBL document CHEMBL3259770, “Structure-activity relationship studies of the tricyclic indoline resistance-modifying agent” (J Med Chem, 2014).
≈ marks a conversion by molar mass, not a printed value.

What was measured:
[1] = tested on: Staphylococcus aureus; experiment: Antibacterial activity against methicillin-resistant Staphylococcus aureus ATCC BAA-44 after overnight incubation by broth microdilution assay in presence of 4 ug/ml amoxicillin and 2 ug/ml clavulanic acid; type: functional
How it was run: (§1)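 Resensitization screen: compound from a 5 mg/mL DMSO stock, 2-fold serially diluted in MHB from 32 μg/mL final. Antibiotic was held at its CLSI-susceptible level: amoxicillin/clavulanic acid 4/2 μg/mL, cefazolin 8 μg/mL, meropenem 4 μg/mL. Final MRSA inoculum OD600 0.001, overnight at 37 °C with shaking. MRC was the concentration giving no visible overnight growth.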

[2] = tested on: Staphylococcus aureus; experiment: Antibacterial activity against methicillin-resistant Staphylococcus aureus ATCC BAA-44 after overnight incubation by broth microdilution assay in presence of 8 ug/ml cefazolin; type: functional; how it was run: as §1
[3] = tested on: Staphylococcus aureus; experiment: Antibacterial activity against methicillin-resistant Staphylococcus aureus ATCC 33592 after overnight incubation by broth microdilution assay in presence of 4 ug/ml meropenem; type: functional; how it was run: as §1
[4] = Cytotoxicity against human HeLa cells after 24 hrs by CellTiter-Glo assay; type: cell-based
How it was run: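 HeLa cells seeded at 20 000 cells/well in DMEM with 10% FCS and 1% penicillin/streptomycin, grown 16 h at 37 °C, 5% CO2. Medium renewed, then compound added in DMSO to final 0.5–32 μg/mL, triplicate series. After 24 h at 37 °C, plates equilibrated to room temperature and viability read by CellTiter-Glo luminescence.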

SMILES	MRC [1] [µg/mL]	MRC [2] [µg/mL]	MRC [3] [µg/mL]	GI50 at 24 h [4] [µg/mL]
C=C1CCC[C@@H]2Nc3ccc(Br)cc3[C@]12CCNS(=O)(=O)c1ccc(I)cc1	4	4	32	33 (≈ 57.6 µM)
C=C1CCC[C@@H]2Nc3ccc(Br)cc3[C@]12CCNS(=O)(=O)c1ccc(Cl)cc1	4	4	4	17.1 (≈ 35.5 µM)
C=C1CCC[C@@H]2Nc3ccc(Cl)cc3[C@]12CCNS(=O)(=O)c1ccc(Cl)cc1	8	4	8	35 (≈ 80 µM)
C=C1CCC[C@@H]2Nc3c(Br)cccc3[C@]12CCNS(=O)(=O)c1ccc(Cl)cc1	>32	32	8	–
C=C1CCC[C@@H]2Nc3c(Cl)cc(Cl)cc3[C@]12CCNS(=O)(=O)c1ccc(Cl)cc1	4	4	4	13.6 (≈ 28.8 µM)
C=C1CCC[C@@H]2Nc3c(F)cc(Br)cc3[C@]12CCNS(=O)(=O)c1ccc(Cl)cc1	2	4	4	18.1 (≈ 36.2 µM)
C=C1CCC[C@@H]2Nc3c(F)cc(Br)cc3[C@]12CCN	>32	32	16	16.2 (≈ 49.8 µM)
C=C1CCC[C@@H]2Nc3ccc(Br)cc3[C@]12CCNC(=O)C(F)(F)F	>32	>32	32	–
C=C1CCC[C@@H]2Nc3ccc(Br)cc3[C@]12CCNC(=O)CCCC	>32	>32	32	–
C=C1CCC[C@@H]2Nc3ccc(Br)cc3[C@]12CCNC(=O)c1ccc(Cl)cc1	>32	>32	>32	–
C=C1CCC[C@@H]2Nc3ccc(Br)cc3[C@]12CCNS(=O)(=O)c1ccc(C)cc1	>32	>32	>32	–
C=C1CCC[C@@H]2Nc3ccc(Br)cc3[C@]12CCNS(=O)(=O)c1ccc(F)cc1	>32	>32	>32	–
